Results on 2 compounds are retold here after article PMC6415968 (Organic letters, 2018).

Experiment [1] concerns the target T1, ERβ (Homo sapiens, UniProt Q92731). As to conditions: ref HsiehRW; RajanSS; SharmaSK; GreeneGL Steroids, 2008, 73, 59–68; cited from earlier work.
The subject of experiment [2] is MDA-MB-231 human breast cancer cells. The experiment in a line: growth inhibition assay, MDA-MB-231. Format: cell-based. The method in brief: (§1)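 Simple growth-inhibition assay in two human cancer lines, MDA-MB-231 (breast) and AsPC-1 (pancreatic), run without a particular target in mind. Cells exposed to a range of test compound concentrations, highest 40 μM. GI50 (μM) read.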

Experiment [3] concerns AsPC-1 human tumor cell line (pancreatic cancer). Put plainly: growth inhibition assay, AsPC-1. Format: cell-based. The conditions noted are these: ASPC1. The method in brief:
as §1

In experiment [4] the target is T1, ERβ. The experiment in a line: estrogen receptor β agonist assay. Format: cell-based.
Experiment [5] concerns the target T2, ERα (Homo sapiens, UniProt P03372).
T2 sequence (P03372 1-595): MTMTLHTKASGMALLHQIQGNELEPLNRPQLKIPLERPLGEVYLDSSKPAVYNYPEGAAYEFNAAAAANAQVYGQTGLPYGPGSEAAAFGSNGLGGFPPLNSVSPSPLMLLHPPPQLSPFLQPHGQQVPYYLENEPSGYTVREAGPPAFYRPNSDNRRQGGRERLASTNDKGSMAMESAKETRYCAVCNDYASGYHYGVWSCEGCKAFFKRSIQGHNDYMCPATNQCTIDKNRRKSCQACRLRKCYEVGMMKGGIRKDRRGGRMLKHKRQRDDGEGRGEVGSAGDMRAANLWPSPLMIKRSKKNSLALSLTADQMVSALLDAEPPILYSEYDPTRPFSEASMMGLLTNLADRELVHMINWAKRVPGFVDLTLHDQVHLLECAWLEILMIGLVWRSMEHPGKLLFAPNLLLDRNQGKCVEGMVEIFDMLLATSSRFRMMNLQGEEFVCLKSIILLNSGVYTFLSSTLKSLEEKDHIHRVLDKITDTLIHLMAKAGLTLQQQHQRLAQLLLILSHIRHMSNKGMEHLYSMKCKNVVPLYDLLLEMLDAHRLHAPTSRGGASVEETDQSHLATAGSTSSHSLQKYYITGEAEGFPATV
Put plainly: estrogen receptor α agonist assay. The format is cell-based. As to conditions: estrogen receptor agonism.

The target of experiment [6] is T1, ERβ. The experiment in a line: estrogen receptor β antagonist assay. Format: cell-based. As to conditions: concentrations up to 10 μM.
For experiment [7], the target named is T2, ERα. Put plainly: estrogen receptor α antagonist assay. The format is cell-based. As to conditions: concentrations up to 10 μM.
Another experiment concerns panel of 468 kinases. Put plainly: KINOMEscan panel of 468 kinases. The format is binding. The conditions noted are these: kinases bound divided by distinct kinases tested.
The next experiment deals with cdc-2-like kinase CLK4 (Homo sapiens, UniProt Q9HAZ1). The experiment in a line: Kd determination CLK4. Format: binding.
Chain of cdc-2-like kinase CLK4 (Q9HAZ1 whole entry): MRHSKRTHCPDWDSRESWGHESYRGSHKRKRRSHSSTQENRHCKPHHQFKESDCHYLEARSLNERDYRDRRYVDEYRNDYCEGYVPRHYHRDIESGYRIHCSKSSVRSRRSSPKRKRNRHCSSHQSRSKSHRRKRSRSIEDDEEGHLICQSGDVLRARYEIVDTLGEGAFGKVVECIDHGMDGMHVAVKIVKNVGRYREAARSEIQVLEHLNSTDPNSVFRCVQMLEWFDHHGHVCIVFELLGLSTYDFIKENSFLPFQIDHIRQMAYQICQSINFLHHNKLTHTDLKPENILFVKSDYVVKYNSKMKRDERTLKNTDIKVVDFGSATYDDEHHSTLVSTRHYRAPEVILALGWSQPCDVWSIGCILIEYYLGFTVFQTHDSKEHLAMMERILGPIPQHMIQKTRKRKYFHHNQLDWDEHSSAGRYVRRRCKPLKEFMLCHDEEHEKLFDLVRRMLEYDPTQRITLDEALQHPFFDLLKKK
Another experiment addresses CLK1 (Homo sapiens, UniProt P49759). The experiment in a line: Kd determination CLK1. Format: binding.
The target of the next experiment is CLK2 (Homo sapiens, UniProt P49760). Put plainly: Kd determination CLK2. The format is binding.
Chain of CLK2 (P49760 whole entry): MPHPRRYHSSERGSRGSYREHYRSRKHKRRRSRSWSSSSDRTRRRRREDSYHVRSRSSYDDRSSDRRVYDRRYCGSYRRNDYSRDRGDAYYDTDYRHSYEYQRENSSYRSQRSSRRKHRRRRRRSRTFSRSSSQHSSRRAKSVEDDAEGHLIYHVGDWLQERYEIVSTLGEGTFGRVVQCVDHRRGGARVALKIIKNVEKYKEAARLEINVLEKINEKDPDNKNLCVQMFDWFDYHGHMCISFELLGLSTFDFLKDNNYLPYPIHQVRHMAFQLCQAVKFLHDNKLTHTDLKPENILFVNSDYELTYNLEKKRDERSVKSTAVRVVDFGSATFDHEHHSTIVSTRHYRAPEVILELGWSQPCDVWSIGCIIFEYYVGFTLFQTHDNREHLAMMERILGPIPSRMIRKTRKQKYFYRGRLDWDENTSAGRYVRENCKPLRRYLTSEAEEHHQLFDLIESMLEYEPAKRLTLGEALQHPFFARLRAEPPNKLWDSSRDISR
The target of another experiment is DYRK1A (Homo sapiens, UniProt Q13627). The experiment in a line: Kd determination DYRK1A. The format is binding.
In the next experiment the test system is CLK1,2,4. The experiment in a line: established model for inhibition of CLK1,2,4 in cells. Format: cell-based.
Another experiment deals with cells (mitosis). Put plainly: mitotic arrest in cells. The format is cell-based.
Experiment [8] concerns 12 human primary cell-based systems. The experiment in a line: BioMAP Diversity PLUS panel. The conditions noted are these: comparison with reference database of >4,000 agents.

Each structure is given as a SMILES string. Values after ≈ are worked out from the molar mass of the structure shown. Values joined by “and” are separate entries in the source; they are usually repeats but may differ in a detail not shown here. Identical values can stand only once. “Also recorded” adds a separate entry of the source.

T1 sequence (Q92731 whole entry): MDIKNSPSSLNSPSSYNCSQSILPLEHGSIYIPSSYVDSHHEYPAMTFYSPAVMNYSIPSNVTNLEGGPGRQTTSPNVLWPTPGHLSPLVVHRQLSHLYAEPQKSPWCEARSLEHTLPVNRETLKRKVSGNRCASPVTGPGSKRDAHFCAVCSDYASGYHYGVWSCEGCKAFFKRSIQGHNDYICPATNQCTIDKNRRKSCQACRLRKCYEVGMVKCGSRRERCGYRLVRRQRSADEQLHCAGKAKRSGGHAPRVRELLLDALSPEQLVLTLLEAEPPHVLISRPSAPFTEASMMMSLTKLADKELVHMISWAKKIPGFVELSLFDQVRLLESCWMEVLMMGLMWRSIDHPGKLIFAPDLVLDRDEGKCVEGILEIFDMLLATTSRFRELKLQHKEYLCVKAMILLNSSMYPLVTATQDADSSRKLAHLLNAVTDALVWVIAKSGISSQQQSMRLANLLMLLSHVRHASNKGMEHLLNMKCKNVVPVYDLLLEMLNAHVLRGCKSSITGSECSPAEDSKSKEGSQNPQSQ
Chain of CLK1 (P49759 whole entry): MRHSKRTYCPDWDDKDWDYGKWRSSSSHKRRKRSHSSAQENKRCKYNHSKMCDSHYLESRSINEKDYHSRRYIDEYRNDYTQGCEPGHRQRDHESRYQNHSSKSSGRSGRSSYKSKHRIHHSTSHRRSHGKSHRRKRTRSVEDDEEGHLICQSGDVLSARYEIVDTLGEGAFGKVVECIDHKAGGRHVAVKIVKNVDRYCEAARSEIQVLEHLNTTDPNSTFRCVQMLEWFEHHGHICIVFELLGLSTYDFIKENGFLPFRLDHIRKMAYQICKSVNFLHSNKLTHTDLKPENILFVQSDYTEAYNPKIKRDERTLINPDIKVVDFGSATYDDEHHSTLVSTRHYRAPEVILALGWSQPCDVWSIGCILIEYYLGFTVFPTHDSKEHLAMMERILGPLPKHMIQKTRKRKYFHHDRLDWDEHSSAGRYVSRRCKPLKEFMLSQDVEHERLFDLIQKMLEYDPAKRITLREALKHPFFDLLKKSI

Take `C[C@]12CCc3c(ccc4cc(O)ccc34)[C@@H]1CC[C@@H]2O` [17-β-dihydroequilenin]: on ERβ [1], the “shift in selectivity for agonism of ER-β” value is “related shift in selectivity for agonism of ER-β”.

`C[C@]12CCc3c(ccc4ccc(O)cc34)[C@@H]1C[C@@H](O)C2` [VII, estra-1,3,5(10),6,8-pentaene-2,16α-diol]: the GI50 is about 0.2 µg/mL (≈ 0.745 µM) in [2]; ~0.5 µg/mL and 2 µM in experiment [3]. On ERβ [4], this compound had an EC50 of 21 nM. Besides, the “shift in selectivity favoring agonism of ERβ over ERα in comparison to 17-β-estradiol” value at ERβ [4] (ERβ vs ERα, relative to 17-β-estradiol) was about 4 fold. For the same compound, the “agonist potency order ERβ vs ERα” value at ERα [5] is “potency for ERβ > ERα”. Besides, on ERβ [6], the “antagonist activity at ERβ” value is listed as “not showing activity as an antagonist”. At ERα [7], the “antagonist activity at ERα” value is listed as “not showing activity as an antagonist”. Moreover, in the experiment on panel of 468 kinases, the “S-score(35)” value was 0.03. For the same compound, the Kd on cdc-2-like kinase CLK4 was determined as 350 nM; on CLK1, 1400 nM; on CLK2, 2000 nM; at DYRK1A, 2000 nM. Moreover, in the experiment on CLK1,2,4, the “CLK inhibitory activity in cells” value is “no evidence of CLK inhibitory activity in cells”. The mitotic arrest entry with cells (mitosis) was “arrests cells in mitosis; also recorded: induces mitotic arrest in cells”. The “BioMAP phenotypic profile similarity to reference agents” value in experiment [8] is “favorable comparison to both 17-β estradiol (a dual ERα and ERβ agonist) as well as 2-methoxyestradiol; also recorded: correlation with several microtubule targeting agents (combretastatin A4, 2-methoxyestradiol and paclitaxel); also recorded: related to the clinically relevant microtubule-targeting agent paclitaxel; also recorded: phenotypically related to paclitaxel”.
